A selection: hits, their analogues and other compounds. The true share with any hit is near 3.9%.
OX1R antag-1 = OX1R (HCRTR1) antagonists, primary screen, fluorescence, CHO/OX1R cells, Fluo-8 calcium, orexin A; Orexin/Hypocretin receptor type 1 (Homo sapiens), O43613; Fluo-8 calcium fluorescence; inhibition, % at 5 µM; 330,000 tested, 0.43% active;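 active = inhibition above its plate's threshold, mean inhibition of all tested compounds on the plate plus 3 SD, cut at about 37% in these data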
Target sequence (O43613 whole entry, looked up): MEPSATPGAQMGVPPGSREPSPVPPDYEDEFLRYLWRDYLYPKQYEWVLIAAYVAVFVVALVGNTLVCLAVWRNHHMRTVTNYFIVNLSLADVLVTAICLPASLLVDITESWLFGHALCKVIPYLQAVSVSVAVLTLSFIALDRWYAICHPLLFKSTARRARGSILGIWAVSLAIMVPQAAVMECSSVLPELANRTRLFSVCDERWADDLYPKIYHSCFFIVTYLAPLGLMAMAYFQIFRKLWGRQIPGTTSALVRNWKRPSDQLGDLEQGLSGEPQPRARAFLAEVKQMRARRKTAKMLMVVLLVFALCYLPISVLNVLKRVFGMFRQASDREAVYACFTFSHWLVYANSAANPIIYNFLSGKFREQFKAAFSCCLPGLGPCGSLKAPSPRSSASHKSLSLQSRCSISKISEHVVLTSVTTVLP
TAAR1 antagonist = human TAAR1 antagonists, primary screen, Fluo-8 calcium fluorescence, CHO RD-HGA16 cells. Trace amine-associated receptor 1 (Homo sapiens), Q96RJ0. antagonist. inhibition, % at 3 µM. 360,000 tested, 1.5% active. AID 624466, 2012;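 active = inhibition above a per-plate cutoff, the mean inhibition of test compounds on that plate plus 3 SD, cut at about 49% in these data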
Target sequence (Q96RJ0 whole entry, looked up): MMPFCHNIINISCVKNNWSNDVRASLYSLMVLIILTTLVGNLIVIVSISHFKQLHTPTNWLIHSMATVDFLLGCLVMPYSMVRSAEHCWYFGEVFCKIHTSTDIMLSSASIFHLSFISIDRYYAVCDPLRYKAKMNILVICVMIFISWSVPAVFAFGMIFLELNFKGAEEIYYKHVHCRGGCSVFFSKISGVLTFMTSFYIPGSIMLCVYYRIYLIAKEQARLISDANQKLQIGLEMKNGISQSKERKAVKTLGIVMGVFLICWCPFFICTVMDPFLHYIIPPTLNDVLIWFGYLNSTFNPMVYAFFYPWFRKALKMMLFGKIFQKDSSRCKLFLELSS
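Test system – hTAAR1-expressing CHO RD-HGA16 cells, Gα16-coupled · Reagent – β-PEA at EC80 concentration, post-compound challenge · Compound dosing – 3 µM, single point · Timing – 140 s kinetic read after compound, 140 s after agonist · Detection – Fluo-8 intracellular calcium dye fluorescence, real-time kinetic reads · Control set – DMSO and EC80 PEA controls · Repeats – n of 1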
OX1R antag-2 = antagonists of human orexin 1 receptor (OX1R). Orexin/Hypocretin receptor type 1 (Homo sapiens), O43613. OX1R-expressing cells, FRET antagonist read-out. inhibition, % at 6.6 µM. 330,000 tested, 1.8% active; in the data active = inhibition mostly above about 38%, no sharp cut-off; inactive = mostly below about 40%
TAAR1 agonist = human TAAR1 agonists, primary screen, Fluo-8 calcium fluorescence, CHO RD-HGA16 cells; vehicle wells 0%, saturating PEA agonist 100%; activation, % at 3 µM; 360,000 tested, 0.99% active;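 active = activation above the mean activation of all test compounds in the run plus 3 SD, cut at about 38% in these data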
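test system = CHO RD-HGA16 cells carrying human TAAR1 plus Gα16 | schedule = 17-24 h seeding, 75 min 37 °C dye, 30 min RT | compound dosing = 3 µM single concentration | control set = DMSO and PEA EC100 | replicates = n 1 | signal = Fluo-8 fluorescence, 5 s baseline then 140 s kinetic read | measure = percent activation vs PEA EC100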
CHO parental Ca = ATP-evoked calcium signal inhibitors, parental CHO, primary screen, counter-screen for OX1R antagonist project, cell-based, fluorescence, Fluo-8 calcium dye; parental CHO-K1, ATP-induced calcium, Fluo-8 fluorescence; inhibition, % at 5.6 µM; AID 463079, 2010; 330,000 tested, 0.63% active;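 active = inhibition above that plate's mean sample inhibition plus 3 SD, cut at about 26% in these data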
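Test system: untransfected parental CHO cell line. Compound: one dose, 5.6 µM nominal. Detection: intracellular calcium via Fluo-8 no-wash fluorescent dye. Measure: % inhibition. Benchmarks: ATP-challenged DMSO wells low, unchallenged DMSO wells high.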
TAAR1 ag conf = human TAAR1 agonists, retest of hits, confirmation, Fluo-8 calcium fluorescence, CHO RD-HGA16 cells | shares compounds with TAAR1 agonist | scaled: DMSO 0%, maximal phenethylamine 100% | activation, % at 3 µM | 2,400 tested, 82% active;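 active = activation above a cutoff set at the run's mean compound activation plus 3 SD, cut at about 39% in these data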
Ga16 nonsel ag = nonselective calcium mobilization agonists, CHO-Ga16 cells, counter-screen for hTAAR1 agonist project, cell-based, fluorescence, CHO-Ga16 parental line; activation, % at 3 µM; shares compounds with TAAR1 agonist; 2,400 tested, 50% active; Fluo-8 calcium fluorescence; normalized to maximal ATP response, DMSO zero;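 active = activation above the run cutoff, the mean activation over all tested wells plus 3 SD, cut at about 12% in these data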
TAAR1 desensitize = TAAR1 desensitization by agonist hits, confirmation, counter-screen for TAAR1 agonist project, cell-based, fluorescence, tachyphylaxis. shares compounds with TAAR1 agonist. CHO RD-HGA16 hTAAR1, Fluo-8 calcium, beta-PEA response inhibition. inhibition, % at 3 µM. 2,400 tested, 46% active;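 active = inhibition above the run cutoff, the mean inhibition of all test compounds plus 3 SD, cut at about 49% in these data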;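 also: beta-PEA stimulus applied at its EC80; loss of beta-PEA calcium signal after compound pretreatment read as receptor desensitization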
Ga16 nonsel ant = inhibition of ATP-evoked calcium response in CHO-Ga16 cells, counter-screen for TAAR1 agonist project, cell-based, fluorescence | shares compounds with TAAR1 agonist | CHO-Ga16 ATP-induced calcium, Fluo-8 fluorescence | inhibition, % at 3 µM | 2,400 tested, 39% active;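 active = inhibition above the plate's mean compound inhibition plus 3 SD, computed per plate, cut at about 22% in these data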
Numbers stand for hits; i = inactive; nt = no result shown.

SMILES | OX1R antag-1 | TAAR1 antagonist | OX1R antag-2 | TAAR1 agonist | CHO parental Ca | TAAR1 ag conf | Ga16 nonsel ag | TAAR1 desensitize | Ga16 nonsel ant
COc1ccc2c(Cl)c(C(=O)N/N=C/c3ccncc3)sc2c1 | i | 49 | i | 72 | i | i | i | i | i
C[C@@H]1CN([C@H](C)CO)C(=O)CCCn2nncc2CO[C@H]1CN(C)Cc1cccc(O)c1 | nt | i | nt | i | nt | nt | nt | nt | nt
O=C(CSc1ncccn1)N1CCc2ccccc2C1 | i | i | i | i | i | nt | nt | nt | nt
CN(C)c1ccc(C=C2SC(=S)NC2=O)cc1 | nt | 57 | nt | 69 | nt | 57 | 85 | 69 | 78
O=C(NCCCn1ccnc1)c1ccncc1 | i | i | i | i | i | nt | nt | nt | nt
Cc1c(Cl)cccc1NC(=O)Nc1ccc(C(N)=O)cc1 | i | i | i | 52 | i | 60 | i | i | i
C=CCn1c(SCc2ccc(C(=O)O)cc2)nc2sc(C)c(C)c2c1=O | i | i | i | i | i | nt | nt | nt | nt
O=C(N[C@H](C(=O)N1CCC[C@H]1C(=O)NCCc1ccccc1Cl)c1ccccc1)c1cccs1 | nt | nt | nt | nt | nt | nt | i | nt | i
CCCc1c(C(=O)NNc2cccc(Cl)c2)cnn1-c1ccccc1 | i | i | i | i | i | nt | nt | nt | nt
O=C(Nc1ccncc1)Nc1ccc(Cl)cc1 | i | 50 | i | 65 | i | 91 | 17 | 84 | i
CC(=O)c1ccc(N2Cc3ccccc3/C2=N\C(=O)Nc2ccc(Cl)cc2)cc1 | i | i | i | i | i | nt | nt | nt | nt
Cc1ccc(-n2nc3c(=O)n(CCCC(=O)NCC(C)c4ccccc4)nc(C)c3c2C)cc1 (stereo unspecified) | i | i | i | i | i | nt | nt | nt | nt
CC(=O)O[C@@H]1C[C@@]2(C)[C@@H](CC[C@H]2[C@@H](C)/C=C\CC(C)C)C2=C[C@@H](O)[C@@]3(O)C[C@@H](O)[C@H](O)C[C@]3(CO)[C@]21O | nt | 97 | nt | 116 | nt | i | 16 | i | 28
CCCc1cc(=O)[nH]c(SCc2nc3ccccc3o2)n1 | i | i | i | i | i | nt | nt | nt | nt
O=C(NCCc1ccccc1)/C(=C\c1ccc([N+](=O)[O-])cc1)NC(=O)c1ccc(Br)cc1 | i | i | i | 56 | i | i | i | i | i
Cc1cccc2cc(C#N)c(N3CCN(C)CC3)nc12 | i | i | i | 67 | i | 76 | i | i | i
CN(C)C(CNC(=O)C1CCCN1C(=O)c1cccs1)c1ccccc1 (stereo unspecified) | i | i | i | i | i | nt | nt | nt | nt
C=CCC[C@@H](Cc1ccc(F)cc1)C(=O)OC[C@@H](Cc1c[nH]c2ccccc12)NC(=O)[C@@H](CC=C)CC(=O)NCCO | i | i | i | i | i | nt | nt | nt | nt
O=C(NCCc1ccc(O)cc1)c1[nH]c(C(F)(F)F)nc1-c1ccccc1 | nt | 68.8 | nt | 91.8 | nt | 94.3 | i | 89.8 | i
Cc1ccc(NC(=O)Cc2ccccc2F)cc1S(=O)(=O)N1CCCCCC1 | i | i | i | i | i | nt | nt | nt | nt
CCOC(=O)c1cccc(NC(=O)c2cc3ccccc3o2)c1 | nt | i | nt | i | nt | nt | nt | nt | nt
COc1ccccc1CN(Cc1nc2ccccc2c(=O)[nH]1)C(=O)Nc1ccc(C)cc1 | i | i | i | i | i | nt | nt | nt | nt
CC(=O)N1CCN(c2ccc(N3CCN(Cc4ccccc4)[C@H](C)C3)c(C)c2)[C@H](C)C1 | nt | i | nt | i | nt | nt | nt | nt | nt
CC(C)(Cc1ccc(O)cc1)NC(=O)CC(=O)N/N=C/c1ccc([N+](=O)[O-])cc1 | i | i | i | i | i | nt | nt | nt | nt
O=c1c2ccccc2sn1-c1ccc(F)cc1 | i | i | i | 57 | i | i | 31 | i | i
SMILES | OX1R antag-1 | TAAR1 antagonist | OX1R antag-2 | TAAR1 agonist | CHO parental Ca | TAAR1 ag conf | Ga16 nonsel ag | TAAR1 desensitize | Ga16 nonsel ant
COC(=O)[C@@]12C[C@@H](CC(=O)NCC3CCCCC3)C(=O)N(Cc3cccc4ccccc34)C1=CCC(C)(C)C2 | nt | i | nt | i | nt | nt | nt | nt | nt
Cc1oc(=O)c(NC(=O)c2cccc(Cl)c2)cc1C(=O)c1ccccc1 | i | i | i | 55 | i | i | i | i | 31
CC(C)(C)c1ccc(S(=O)(=O)NC(=O)C2(C)CCN2C(=O)c2cccc3ccccc23)cc1 (stereo unspecified) | nt | i | nt | 46 | nt | 66 | 14 | i | i
COC(=O)c1cc(-c2ccccc2)n(CCN)c1C | i | i | i | 46 | i | 51 | i | i | i
O=Cc1[nH]c2ccccc2c1N(C(=O)CCl)c1ccc([N+](=O)[O-])cc1 | i | 52 | i | 56 | i | 70 | 44 | 73 | 53
COc1ccc(Cn2cc(CN(C)C3CN(Cc4cn(Cc5ccc(OC)cc5)nn4)S(=O)(=O)C3)nn2)cc1 (stereo unspecified) | nt | i | nt | i | nt | nt | nt | nt | nt
CCOC(=O)N1CCN(C(=O)C[C@H]2C[C@@]3(C(=O)OC)C(=C[C@H](COCc4ccccc4)O[C@@H]3C)N(CCC3=CCCCC3)C2=O)CC1 | nt | i | nt | i | nt | nt | nt | nt | nt
COC(=O)C1=NN(C(=O)c2cccc(Br)c2)C(O)(c2ccc(Cl)cc2)C1 (stereo unspecified) | i | 71 | 50 | 93 | i | 95 | 67 | 76 | 62
O=C(/C=C/C(=O)N1CCc2ccccc2C1)N1CCc2ccccc2C1 | i | i | i | 81.8 | i | 86.8 | i | 58.3 | i
COc1cc(OC)c(OC)cc1CCC(C)NCCC(c1ccccc1)c1ccccc1 (stereo unspecified) | i | i | i | 52 | i | 48 | 19 | i | 25
CCN(Cc1ccc2c(c1)OCO2)C(=O)CSc1ncnc2sccc12 | i | i | i | i | i | nt | nt | nt | nt
O=C(Nc1ccc(Cl)cn1)c1ccccc1[N+](=O)[O-] | i | i | i | i | i | nt | nt | nt | nt
COc1cccc(Cn2cccc(NC(=O)NC3CCCCC3)c2=O)c1 | i | i | i | 51 | i | i | 17 | i | i
CNc1nc(N)c([N+](=O)[O-])c(NC2CCCCC2)n1 | nt | i | nt | 60 | nt | 90 | 42 | i | i
COc1ccc(C(=O)NC(=S)NNC(=O)COc2ccccc2)cc1 | i | i | i | 46 | i | 66 | 52 | i | 23
CC(C)Cc1ccc(C(C)NC(=O)c2ccc(=O)[nH]c2)cc1 (stereo unspecified) | i | i | i | 91 | i | 94 | 49 | 49 | 38
N=C1N(/N=C/c2ccccc2)C(=Nc2ccccc2)C(=S)N1c1ccccc1 | i | i | i | 46.2 | i | i | i | i | i

High-throughput results from PubChem.
